Measured values as given in ChEMBL document CHEMBL4689842, “EUbOPEN Chemogenomics Library wave 1” (2021).

Test system: HEK-293T
Experiment: Multiplex assay against HEK293T;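 as to Population Tubulin-Different-Phenotype (%): share of the cells with healthy nuclei that show this phenotype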
Type: toxicity, cell-based
Conditions: human
Method in brief: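 Live cells were stained at seeding with Hoechst33342, BioTracker Green Microtubule Cytoskeleton Dye, MitoTracker Red and Annexin V Alexa Fluor 680, then imaged on a CQ1 microscope at 37°C and 5% CO2 after compound addition. CellPathfinder machine-learning gating split cells into Hoechst high-intensity objects or normal cells. Normal cells were split into healthy, pyknosed or fragmented nuclei, and pyknosed cells into mitotic or apoptotic. Tubulin, mitochondrial-mass and membrane-permeability phenotypes are per cents of healthy-nucleus cells.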

[1] = 12 h, 1 µM, compound concentration 1 uM, replicate 1
[2] = 12 h, 1 µM, compound concentration 1 uM, replicate 2
[3] = 12 h, 10 µM, compound concentration 10 uM, replicate 1
[4] = 12 h, 10 µM, compound concentration 10 uM, replicate 2
[5] = 24 h, 1 µM, compound concentration 1 uM, replicate 1
[6] = 24 h, 1 µM, compound concentration 1 uM, replicate 2
[7] = 24 h, 10 µM, compound concentration 10 uM, replicate 1
[8] = 24 h, 10 µM, compound concentration 10 uM, replicate 2
[9] = 48 h, 1 µM, compound concentration 1 uM, replicate 1
[10] = 48 h, 1 µM, compound concentration 1 uM, replicate 2
[11] = 48 h, 10 µM, compound concentration 10 uM, replicate 1
[12] = 48 h, 10 µM, compound concentration 10 uM, replicate 2

In the case of Cc1nc(Cc2cccc(C(F)(F)F)c2)sc1-c1ccc(C(N)=O)nc1 [TP-024n], the “Population Apoptotic (%)” value [1] is reported as 41%, the “Population Fragmented Nuclei (%)” value [1] is reported as 7% and the “Population Healthy Nuclei (%)” value [1] is reported as 53%. The “Population Hoechst High Intensity Objects (%)” value [1] was 14%, the “Population Membrane Permeable-Phenotype (%)” value [1] was 2% and the “Population Mitochondria Different-Phenotype (%)” value [1] was 65%. The “Population Mitotic Cells (%)” value [1] was 58%, the “Population Normal (%)” value [1] was 85% and the “Population Pyknosed Nuclei (%)” value [1] was 39%. For the same compound, the “Population Tubulin-Different-Phenotype (%)” value [1] was 41%, the “Total Cell Count” value [1] was 435 and the “Population Apoptotic (%)” value [2] was 10%. The “Population Fragmented Nuclei (%)” value [2] was 2%, the “Population Healthy Nuclei (%)” value [2] was 47% and the “Population Hoechst High Intensity Objects (%)” value [2] was 5%. For the same compound, the “Population Membrane Permeable-Phenotype (%)” value [2] was 9%, the “Population Mitochondria Different-Phenotype (%)” value [2] was 22% and the “Population Mitotic Cells (%)” value [2] was 89%. The “Population Normal (%)” value [2] was 94%, the “Population Pyknosed Nuclei (%)” value [2] was 50% and the “Population Tubulin-Different-Phenotype (%)” value [2] was 26%. The “Total Cell Count” value [2] was 212, the “Population Apoptotic (%)” value [3] was 50% and the “Population Fragmented Nuclei (%)” value [3] was 11%. The “Population Healthy Nuclei (%)” value [3] was 29%, the “Population Hoechst High Intensity Objects (%)” value [3] was 12% and the “Population Membrane Permeable-Phenotype (%)” value [3] was 0%. For the same compound, the “Population Mitochondria Different-Phenotype (%)” value [3] was 91%, the “Population Mitotic Cells (%)” value [3] was 49% and the “Population Normal (%)” value [3] was 87%. The “Population Pyknosed Nuclei (%)” value [3] was 59%, the “Population Tubulin-Different-Phenotype (%)” value [3] was 59% and the “Total Cell Count” value [3] was 316. The “Population Apoptotic (%)” value [4] was 25%, the “Population Fragmented Nuclei (%)” value [4] was 8% and the “Population Healthy Nuclei (%)” value [4] was 25%. The “Population Hoechst High Intensity Objects (%)” value [4] was 9%, the “Population Membrane Permeable-Phenotype (%)” value [4] was 6% and the “Population Mitochondria Different-Phenotype (%)” value [4] was 66%. For the same compound, the “Population Mitotic Cells (%)” value [4] was 75%, the “Population Normal (%)” value [4] was 90% and the “Population Pyknosed Nuclei (%)” value [4] was 65%. For the same compound, the “Population Tubulin-Different-Phenotype (%)” value [4] was 30%, the “Total Cell Count” value [4] was 141 and the “Population Apoptotic (%)” value [5] was 49%. For the same compound, the “Population Fragmented Nuclei (%)” value [5] was 9%, the “Population Healthy Nuclei (%)” value [5] was 50% and the “Population Hoechst High Intensity Objects (%)” value [5] was 11%. For the same compound, the “Population Membrane Permeable-Phenotype (%)” value [5] was 2%, the “Population Mitochondria Different-Phenotype (%)” value [5] was 55% and the “Population Mitotic Cells (%)” value [5] was 50%. The “Population Normal (%)” value [5] was 88%, the “Population Pyknosed Nuclei (%)” value [5] was 40% and the “Population Tubulin-Different-Phenotype (%)” value [5] was 28%. For the same compound, the “Total Cell Count” value [5] was 429, the “Population Apoptotic (%)” value [6] was 19% and the “Population Fragmented Nuclei (%)” value [6] was 4%. For the same compound, the “Population Healthy Nuclei (%)” value [6] was 62%, the “Population Hoechst High Intensity Objects (%)” value [6] was 2% and the “Population Membrane Permeable-Phenotype (%)” value [6] was 5%. For the same compound, the “Population Mitochondria Different-Phenotype (%)” value [6] was 24%, the “Population Mitotic Cells (%)” value [6] was 80% and the “Population Normal (%)” value [6] was 97%. The “Population Pyknosed Nuclei (%)” value [6] was 33%, the “Population Tubulin-Different-Phenotype (%)” value [6] was 36% and the “Total Cell Count” value [6] was 239. The “Population Apoptotic (%)” value [7] was 51%, the “Population Fragmented Nuclei (%)” value [7] was 11% and the “Population Healthy Nuclei (%)” value [7] was 31%. For the same compound, the “Population Hoechst High Intensity Objects (%)” value [7] was 17%, the “Population Membrane Permeable-Phenotype (%)” value [7] was 3% and the “Population Mitochondria Different-Phenotype (%)” value [7] was 86%. The “Population Mitotic Cells (%)” value [7] was 48%, the “Population Normal (%)” value [7] was 82% and the “Population Pyknosed Nuclei (%)” value [7] was 57%. The “Population Tubulin-Different-Phenotype (%)” value [7] was 52%, the “Total Cell Count” value [7] was 338 and the “Population Apoptotic (%)” value [8] was 36%. For the same compound, the “Population Fragmented Nuclei (%)” value [8] was 10%, the “Population Healthy Nuclei (%)” value [8] was 30% and the “Population Hoechst High Intensity Objects (%)” value [8] was 10%. For the same compound, the “Population Membrane Permeable-Phenotype (%)” value [8] was 2%, the “Population Mitochondria Different-Phenotype (%)” value [8] was 65% and the “Population Mitotic Cells (%)” value [8] was 63%. For the same compound, the “Population Normal (%)” value [8] was 89%, the “Population Pyknosed Nuclei (%)” value [8] was 59% and the “Population Tubulin-Different-Phenotype (%)” value [8] was 50%. The “Total Cell Count” value [8] was 148, the “Population Apoptotic (%)” value [9] was 32% and the “Population Fragmented Nuclei (%)” value [9] was 12%. For the same compound, the “Population Healthy Nuclei (%)” value [9] was 50%, the “Population Hoechst High Intensity Objects (%)” value [9] was 9% and the “Population Membrane Permeable-Phenotype (%)” value [9] was 4%. The “Population Mitochondria Different-Phenotype (%)” value [9] was 25%, the “Population Mitotic Cells (%)” value [9] was 67% and the “Population Normal (%)” value [9] was 90%. The “Population Pyknosed Nuclei (%)” value [9] was 37%, the “Population Tubulin-Different-Phenotype (%)” value [9] was 25% and the “Total Cell Count” value [9] was 594. The “Population Apoptotic (%)” value [10] was 17%, the “Population Fragmented Nuclei (%)” value [10] was 5% and the “Population Healthy Nuclei (%)” value [10] was 80%. The “Population Hoechst High Intensity Objects (%)” value [10] was 2%, the “Population Membrane Permeable-Phenotype (%)” value [10] was 5% and the “Population Mitochondria Different-Phenotype (%)” value [10] was 5%. For the same compound, the “Population Mitotic Cells (%)” value [10] was 82%, the “Population Normal (%)” value [10] was 97% and the “Population Pyknosed Nuclei (%)” value [10] was 13%. For the same compound, the “Population Tubulin-Different-Phenotype (%)” value [10] was 19%, the “Total Cell Count” value [10] was 464 and the “Population Apoptotic (%)” value [11] was 53%. For the same compound, the “Population Fragmented Nuclei (%)” value [11] was 18%, the “Population Healthy Nuclei (%)” value [11] was 27% and the “Population Hoechst High Intensity Objects (%)” value [11] was 12%. For the same compound, the “Population Membrane Permeable-Phenotype (%)” value [11] was 2%, the “Population Mitochondria Different-Phenotype (%)” value [11] was 69% and the “Population Mitotic Cells (%)” value [11] was 46%. The “Population Normal (%)” value [11] was 87%, the “Population Pyknosed Nuclei (%)” value [11] was 53% and the “Population Tubulin-Different-Phenotype (%)” value [11] was 42%. The “Total Cell Count” value [11] was 373, the “Population Apoptotic (%)” value [12] was 46% and the “Population Fragmented Nuclei (%)” value [12] was 10%. For the same compound, the “Population Healthy Nuclei (%)” value [12] was 39%, the “Population Hoechst High Intensity Objects (%)” value [12] was 5% and the “Population Membrane Permeable-Phenotype (%)” value [12] was 6%. The “Population Mitochondria Different-Phenotype (%)” value [12] was 54%, the “Population Mitotic Cells (%)” value [12] was 53% and the “Population Normal (%)” value [12] was 94%. The “Population Pyknosed Nuclei (%)” value [12] was 50%, the “Population Tubulin-Different-Phenotype (%)” value [12] was 60% and the “Total Cell Count” value [12] was 164.
